From ChEMBL document CHEMBL4270555, “Synthesis and biological evaluation of magnolol derivatives as melatonergic receptor agonists with potential use in depression” (Eur J Med Chem, 2018) come the findings set out here.

Data set [1] is described as follows: Drug metabolism in Sprague-Dawley rat feces assessed as (2S,3S,4S,5R,6S)-6-(5'-allyl-5-(1-hydroxyallyl)-2'-((2S,3R,4S,5S,6R)-3,4,5-trihydroxy-6-(hydroxymethyl)tetrahydro-2H-pyran-2-yloxy)biphenyl-2-yloxy)-3,4,5-trihydroxytetrahydro-2H-pyran-2-carboxylic acid formation at 100 mg/kg, po by UPLC-IT-TOF-MS analysis. The data set is classed as ADME, organism-based. Conditions: in vivo. The procedure, abridged: (§1)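 Rats (n = 6) housed in metabolic cages received 100.0 mg/kg orally; controls received 0.5% CMC-Na. Plasma, urine and faeces were collected and analyzed by LC-IT-TOF-MS on a C18 column at 30 °C. Gradient 5–100% acetonitrile with 0.05% formic acid over 18 min at 0.2 mL/min; positive and negative ion MS/MS.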

Data set [2] in a line: Drug metabolism in Sprague-Dawley rat urine assessed as 5,5'-bis(1-hydroxyallyl)biphenyl-2,2'-diol formation at 100 mg/kg, po by UPLC-IT-TOF-MS analysis. As to conditions: in vivo. The data set is classed as ADME, organism-based. An outline of the steps:
(§2)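 Male/unspecified SD rats (n = 6) housed individually in metabolic cages, dosed orally at 100.0 mg/kg; controls given 0.5% CMC-Na orally. Plasma, urine and faeces collected. LC-IT-TOF-MS on C18 column at 30 °C, formic acid (0.05%) water/acetonitrile gradient 5–100% B over 18 min, 0.2 mL/min; positive and negative ion modes with automatic MS/MS.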

Data set [3] is described as follows: Drug metabolism in Sprague-Dawley rat plasma assessed as 5,5'-bis(1-hydroxyallyl)biphenyl-2,2'-diol formation at 100 mg/kg, po by UPLC-IT-TOF-MS analysis. Conditions: in vivo. The data set is classed as ADME, organism-based. An outline of the steps: as §2
For data set [4], the system named is Mus musculus. Nature of the data set: Antidepressant activity in po dosed Kunming mouse assessed as decrease in immobility duration by forced swim test. The data set is classed as functional, organism-based. The procedure, abridged: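 Male Kunming mice (18–20 g) given 10, 20 or 40 mg/kg orally; fluoxetine and agomelatine 20 mg/kg as references. Each mouse swam 6 min in a cylinder (25 × 15 cm) holding 10 cm of water at 25 ± 1 °C. Immobility over the last 4 min was scored by video tracking; n = 10, mean ± SEM versus vehicle.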

For data set [5], the system named is Mus musculus. The data set can be described thus: Decrease in dopamine level in Kunming mouse thalamus at 40 mg/kg, po treated for 7 days by HPLC-ECD analysis. The data set is classed as functional, organism-based. An outline of the steps:
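Male Kunming mice received vehicle or 40 mg/kg for 7 days, then were killed by cervical dislocation and the brain regions dissected on ice. Tissue was homogenized in ice-cold 0.2 M perchloric acid with 0.1 mM EDTA and centrifuged at 15,000 rpm, 20 min, 4 °C. Supernatant was analyzed by HPLC-ECD (+0.50 V; phosphate/octanesulfonate mobile phase, pH 3.0). Results in ng/g, mean ± SEM.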

Data set [6] has as its system Mus musculus. Nature of the data set: Increase in 4-hydroxy-3-methoxyphenylacetic acid level in Kunming mouse thalamus at 40 mg/kg, po treated for 7 days by HPLC-ECD analysis. The data set is classed as functional, organism-based. The procedure, abridged: (§3)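 Male Kunming mice (18–20 g) given vehicle or 40 mg/kg for 7 days, then killed by cervical dislocation. Frontal cortex, hippocampus, striatum, hypothalamus and thalamus dissected on ice, homogenized in ice-cold 0.2 M perchloric acid with 0.1 mM EDTA, centrifuged 15,000 rpm, 20 min, 4 °C. Supernatant analysed by HPLC-ECD at +0.50 V; phosphate/octanesulfonate mobile phase pH 3.0 with 12% methanol. Levels in ng/g, mean ± SEM.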

Data set [7] can be described thus: Drug metabolism in Sprague-Dawley rat urine assessed as (2R,2'R,3S,3'S,4S,4'S,5R,5'R,6S,6'S)-6,6'-(5,5'-diallylbiphenyl-2,2'-diyl)bis(oxy)bis(2-(hydroxymethyl)tetrahydro-2H-pyran-3,4,5-triol) formation at 100 mg/kg, po by UPLC-IT-TOF-MS analysis. The data set is classed as ADME, organism-based. As to conditions: in vivo. An outline of the steps: as §2
Data set [8] has as its target T1, Melatonin receptor type 1B (Homo sapiens) (UniProt P49286).
T1 sequence (whole entry): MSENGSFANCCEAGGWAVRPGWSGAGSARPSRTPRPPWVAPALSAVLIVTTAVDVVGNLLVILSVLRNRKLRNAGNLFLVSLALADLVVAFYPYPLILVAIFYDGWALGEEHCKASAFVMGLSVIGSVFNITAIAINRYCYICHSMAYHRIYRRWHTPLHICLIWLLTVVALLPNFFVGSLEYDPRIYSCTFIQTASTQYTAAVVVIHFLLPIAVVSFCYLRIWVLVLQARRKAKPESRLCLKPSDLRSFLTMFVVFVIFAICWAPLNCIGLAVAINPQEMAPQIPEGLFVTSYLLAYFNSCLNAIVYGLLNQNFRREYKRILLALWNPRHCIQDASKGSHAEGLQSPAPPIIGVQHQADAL
The data set can be described thus: Agonist activity at human MT2 receptor expressed in HEK293 cells at 1 mM after 24 hrs by Fluo-8 dye-based calcium assay relative to control. The data set is classed as functional, cell-based. An outline of the steps: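 Fluo-8 calcium assay in HEK293 cells stably expressing human MT1 or MT2, seeded 4×10^4/well and incubated 24 h. Compounds tested at 1.00 mM, agomelatine positive control at 3.33 µM; fluorescence at ex 485/em 525 nm. Agonism expressed as mean ± SD, n = 3.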

Data set [9] has as its system Mus musculus. The data set can be described thus: Increase in ratio of 3,4-dihydroxyphenylacetic acid and 4-hydroxy-3-methoxyphenylacetic acid to dopamine level in Kunming mouse hypothalamus at 40 mg/kg, po treated for 7 days by HPLC-ECD analysis. The data set is classed as functional, organism-based. An outline of the steps:
as §3

For another data set, the system named is Rattus norvegicus. Nature of the data set: Toxicity in Sprague-Dawley rat assessed as death at 2000 mg/kg, po measured continuously for first 4 hrs followed by measured every hour for next 24 hrs and at 6 hrs intervals for following 48 hrs post dose. The data set is classed as organism-based. Conditions: in vivo. An outline of the steps:
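Followed OECD 425 in adult SD rats (180–220 g), three groups of six. Vehicle control received 0.5% CMC-Na orally; separate male and female groups received 2000 mg/kg orally. Endpoints observed: behaviour, breathing, cutaneous effects, sensory nervous system responses, gastrointestinal effects and deaths.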

Data set [10] in a line: Drug metabolism in Sprague-Dawley rat plasma assessed as 1-(5'-allyl-2'-hydroxy-6-((2S,3R,4S,5S,6R)-3,4,5-trihydroxy-6-(hydroxymethyl)tetrahydro-2H-pyran-2-yloxy)biphenyl-3-yl)prop-2-en-1-one formation at 100 mg/kg, po by UPLC-IT-TOF-MS analysis. Conditions: in vivo. The data set is classed as ADME, organism-based. An outline of the steps: as §1
A short description of data set [11]: Drug metabolism in Sprague-Dawley rat feces assessed as (2R,2'R,3S,3'S,4S,4'S,5R,5'R,6S,6'S)-6,6'-(5,5'-diallylbiphenyl-2,2'-diyl)bis(oxy)bis(2-(hydroxymethyl)tetrahydro-2H-pyran-3,4,5-triol) formation at 100 mg/kg, po by UPLC-IT-TOF-MS analysis. The data set is classed as ADME, organism-based. As to conditions: in vivo. The procedure, abridged:
as §1

Data set [12] concerns Mus musculus. Nature of the data set: Antidepressant activity in po dosed Kunming mouse assessed as decrease in immobility time by tail suspension test. As to conditions: read-out: MED. The data set is classed as functional. An outline of the steps: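 Male Kunming mice dosed orally at 10, 20 or 40 mg/kg, with fluoxetine and agomelatine 20 mg/kg as references. Mice were hung by the tail with tape about 1 cm from the tip, 50 cm above a box, for 6 min, isolated from sound and view. Immobility in the last 4 min was video-tracked; n = 10, mean ± SEM.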

Data set [13] relates to Mus musculus. The data set can be described thus: Effect on 5-hydroxytryptamine level in Kunming mouse frontal cortex at 40 mg/kg, po treated for 7 days by HPLC-ECD analysis. The data set is classed as functional, organism-based. The procedure, abridged: as §3

Active and inactive are the calls of the source. The calls are words filed in the database; no cut-off is given here.

Regarding `C=CCc1ccc(O)c(-c2cc(CC=C)ccc2O[C@@H]2O[C@H](CO)[C@@H](O)[C@H](O)[C@H]2O)c1`, the Drug metabolism result was “Metabolite_Detected” in data set [1]; “Metabolite_Detected” in data set [2]; “Metabolite_Notdetected” in data set [3]; “Metabolite_Detected” in data set [7]; “Metabolite_Notdetected” in [10]; “Metabolite_Detected” in data set [11]. Moreover, the Activity entry in the data set on Mus musculus [4] is “Dose-dependent effect”; in [8], 151%; in the data set with Rattus norvegicus, “Non-Toxic”. For the same compound, the result with Mus musculus [5], in the data set on Mus musculus [6] and in the data set with Mus musculus [9] was Active. For the same compound, the minimal effective dose in the data set on Mus musculus [12] was found to be 10 mg/kg. In addition, in the data set with Mus musculus [13], the outcome was inactive.
